Experimental data collected from several papers.
Target: Macrophage-stimulating protein receptor (MST1R, Homo sapiens, UniProt Q04912)

SMILES | assay | conditions | remaining binding [%]
C[C@H]1CCN(c2nccc(-c3cnn4ncccc34)n2)C1 | binding | 1 µM | 93
O=C(Nc1c[nH]nc1C(=O)NC1CCNCC1)c1cc(F)cc(F)c1 | binding, competition with immobilised ligand | 1 µM | 100
O=C(c1ccc(Nc2ncc(Cl)c(-c3cc4ccccc4s3)n2)cc1)N1CCC(N2CCCC2)CC1 | binding, competition with immobilised ligand | 1 µM | 56
NS(=O)(=O)c1cc(NC(=O)Cc2ccccc2)ccc1Oc1cccc(Cl)c1 | cell-free assay, competition with immobilised ligand | 1 µM | 97
C[C@@H](c1ccc(-n2cnc3c(N)ncnc32)cc1)N1CCc2nn(C)c(Cc3ccccc3)c2C1=O | binding, competition with immobilised ligand | 0.1 µM | 83
Cc1nc(N2CC[C@@H](O)C2)ncc1-c1cc(C(F)(F)F)cc2[nH]ncc12 | cell-free assay, competition with immobilised ligand | 1 µM | 100
N[C@H]1CCN(c2nccc(-c3cnn4ncccc34)n2)C1 | binding | 1 µM | 82
CNC(=O)[C@@H]1CC[C@@H](n2c(-c3ccc4cnccc4c3)nc3ccc(C(=O)NCc4cccc(C(N)=O)c4)cc32)C1 | binding, competition with immobilised ligand | 1 µM | 87
COc1ccnn2ncc(-c3ccnc(N(C)C)n3)c12 | binding | 1 µM | 100
CCN1CCN(Cc2ccc(C(=O)Nc3ccc(C)c(Oc4ccc5c(c4)CC(=O)N5)c3)cc2C(F)(F)F)CC1 | binding, competition with immobilised ligand | 1 µM | 88
O=C(O)[C@H]1[C@H](Cn2nnc3ccccc3c2=O)CC[C@@H]1C(=O)c1ccc(OCCC2CCOCC2)cc1 | cell-free assay, competition with immobilised ligand | 1 µM | 96
C=CC(=O)N1CCC(C(=O)NCC(=O)N2CCN(c3nc(-c4cnc(N)nc4C(F)F)nc(N4CCOCC4)n3)CC2)CC1 | binding, competition with immobilised ligand | 1 µM | 100
Nc1ncc2c(n1)-c1c([nH]c3ccc(C#CC4CC4)cc13)CCCC2 | binding, competition with immobilised ligand | 1 µM | 100
CN(c1nccc(-c2cnn3ncccc23)n1)C1CC1 | binding | 1 µM | 100
O=C(NCCCN1CCOCC1)c1ccc(Nc2nccc(-c3cc4ccccc4s3)n2)cc1 | binding, competition with immobilised ligand | 1 µM | 100
CS(=O)(=O)c1cc(C2(NC(=O)c3cncc4c3cnn4-c3ccc(F)cc3)CC2)ccn1 | cell-free assay, competition with immobilised ligand | 1 µM | 83
Cc1cnc(Nc2ccc(C(=O)N3CCC(N4CCCC4)CC3)cc2)nc1-c1cc2ccccc2s1 | binding, competition with immobilised ligand | 1 µM | 83
CC1CCCN1c1nccc(-c2cnn3ncccc23)n1 (stereo not drawn) | binding | 1 µM | 100
CO[C@@H](C)c1c(Nc2ccc([C@@H](N(C)C(=O)C3CCS(=O)(=O)CC3)C(F)(F)F)cc2)cnc2cc(Cl)nn12 | cell-free assay, competition with immobilised ligand | 1 µM | 100
CN(C)c1nccc(-c2cnc3ncccn23)n1 | binding | 1 µM | 98
c1ccc(N2CCN(Cc3nc4ccccc4[nH]3)CC2)nc1 | cell-free assay, competition with immobilised ligand | 1 µM | 100
